Source: publication PMC5955861 (Oncogene, 2018)
Read-outs that look alike come from different tables or passages of the source.

Key:
[1] = tested on: RC-K8; experiment: alamarBlue cell proliferation assay; assay type: cell-based; conditions: Homo sapiens, RCK8
Method in brief: (§1)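 Leukemia, lymphoma and myeloma lines (from ATCC or DSMZ, grown per supplier instructions, STR-authenticated; GFP-labelled sublines where stated) were incubated with test compound in 96-well flat-bottom plates. Viability was read by alamarBlue conversion, and EC50 was taken from the concentration-response.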

[2] = tested on: MV-4-11B; experiment: alamarBlue cell proliferation assay; assay type: cell-based, human; conditions: Homo sapiens
Method in brief: (§2)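 Cell lines from ATCC or DSMZ were cultured per supplier's instructions and STR-authenticated. MV-4-11B is a clone of MV-4-11 carrying heterozygous TP53 c.742C>T (p.R248W). Cells were exposed to test compound in 96-well format, and viability was read after incubation with alamarBlue.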

[3] = tested on: JEKO-1; experiment: alamarBlue cell proliferation assay; assay type: cell-based; conditions: Homo sapiens
Method in brief: as §1

[4] = tested on: Pfeiffer; experiment: alamarBlue cell proliferation assay; assay type: cell-based; conditions: Homo sapiens
Method in brief: as §1

[5] = tested on: OPM-2; experiment: alamarBlue cell proliferation assay; assay type: cell-based; conditions: Homo sapiens
Method in brief: as §1

[6] = tested on: AML primary patient samples; experiment: proliferation of ex vivo-treated primary patient samples; assay type: cell-based; conditions: Homo sapiens
[7] = tested on: OCI-Ly3; experiment: alamarBlue cell proliferation assay; assay type: cell-based; conditions: Homo sapiens
Method in brief: as §1

[8] = tested on: Hexim1 mRNA; experiment: Hexim1 mRNA in blood of xenograft bearing mice; assay type: in vivo; conditions: 24 h after dosing; MV-4-11B xenograft bearing mice
Method in brief: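 Mice bearing subcutaneous MV-4-11B xenografts were dosed daily with vehicle or test compound at 2, 4 or 12 mg/kg, and blood was collected on the indicated treatment days. Total RNA was isolated with TRI reagent, and 500 ng was reverse-transcribed. Hexim1 transcript was quantified by SYBR Green qRT-PCR.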

[9] = tested on: NOMO-1; experiment: alamarBlue cell proliferation assay; assay type: cell-based; conditions: Homo sapiens
Method in brief: as §1

[10] = tested on: HT; experiment: alamarBlue cell proliferation assay; assay type: cell-based; conditions: Homo sapiens
Method in brief: as §1

[11] = tested on: DERL-2; experiment: alamarBlue cell proliferation assay; assay type: cell-based; conditions: T-cell
Method in brief: as §1

[12] = tested on: DOHH-2; experiment: alamarBlue cell proliferation assay; assay type: cell-based; conditions: Homo sapiens
Method in brief: as §1

[13] = tested on: MOLM-1; experiment: alamarBlue cell proliferation assay; assay type: cell-based
Method in brief: as §1

[14] = tested on: OCI-AML3; experiment: alamarBlue cell proliferation assay; assay type: cell-based; conditions: Homo sapiens, OCI-AML-3
Method in brief: as §1

[15] = tested on: J.RT3-T3.5; experiment: alamarBlue cell proliferation assay; assay type: cell-based; conditions: Homo sapiens
Method in brief: as §1

[16] = tested on: MM.1R; experiment: alamarBlue cell proliferation assay; assay type: cell-based
Method in brief: as §1

[17] = target: BRD2/3/4 and BRDT; experiment: BROMOscan ligand-binding site-directed competition assay
[18] = tested on: SU-DHL2; experiment: alamarBlue cell proliferation assay; assay type: cell-based; conditions: Homo sapiens, SU-DHL-2
Method in brief: as §1

[19] = tested on: MOLM-13; experiment: alamarBlue cell proliferation assay; assay type: cell-based; conditions: Homo sapiens
Method in brief: as §1

[20] = tested on: SU-DHL6; experiment: alamarBlue cell proliferation assay; assay type: cell-based; conditions: Homo sapiens, SU-DHL-6
Method in brief: as §2

## CNc1nc(-c2nc3ccc(N4CCN(C)CC4)cc3n2Cc2ccccc2)cn2c(C)nnc12 [BI 894999]
[1]
  EC50: 7.8 ± 0.9 nM
[2]
  EC50: 6.8 ± 4 nM
[2]; read-out: anti-proliferative EC50
  EC50: 10 nM
[3]
  EC50: 7.9 ± 2.1 nM
[4]
  EC50: 10.7 ± 2.7 nM
[5]
  EC50: 8.9 ± 4.7 nM
[6]; 16/20 AML patient samples
  EC50: < 10 nM
[6]; read-out: BI 894999 EC50, AML Patient 1, risk group Intermediate
  EC50: 4 nM
[6]; read-out: BI 894999 EC50, AML Patient 2, risk group Intermediate
  EC50: < 1 nM
[6]; read-out: BI 894999 EC50, AML Patient 3, risk group Intermediate
  EC50: 5 nM
[6]; read-out: BI 894999 EC50, AML Patient 4, risk group High
  EC50: 1080 nM
[6]; read-out: BI 894999 EC50, AML Patient 5, risk group High
  EC50: 89 nM
[6]; read-out: BI 894999 EC50, AML Patient 6, risk group Intermediate
  EC50: 2 nM
[6]; read-out: BI 894999 EC50, AML Patient 7, risk group Intermediate
  EC50: 12 nM
[6]; read-out: BI 894999 EC50, AML Patient 8, risk group High
  EC50: 2 nM
[6]; read-out: BI 894999 EC50, AML Patient 9, risk group Intermediate
  EC50: 5 nM
[6]; read-out: BI 894999 EC50, AML Patient 10, risk group High
  EC50: < 1 nM
[6]; read-out: BI 894999 EC50, AML Patient 11, risk group High
  EC50: 18 nM
[6]; read-out: BI 894999 EC50, AML Patient 12, risk group Intermediate
  EC50: 4 nM
[6]; read-out: BI 894999 EC50, AML Patient 13, risk group Intermediate
  EC50: < 1 nM
[6]; read-out: BI 894999 EC50, AML Patient 14
  EC50: < 1 nM
[6]; read-out: BI 894999 EC50, AML Patient 15, risk group Intermediate
  EC50: 1 nM
[6]; read-out: BI 894999 EC50, AML Patient 16
  EC50: < 1 nM
[6]; read-out: BI 894999 EC50, AML Patient 17, risk group High
  EC50: < 1 nM
[6]; read-out: BI 894999 EC50, AML Patient 18, risk group Intermediate
  EC50: < 1 nM
[6]; read-out: BI 894999 EC50, AML Patient 19, risk group Intermediate
  EC50: < 1 nM
[6]; read-out: BI 894999 EC50, AML Patient 20, risk group Intermediate
  EC50: < 1 nM
[7]
  EC50: 8.2 ± 2.3 nM
[8]
  Hexim1 levels in blood: back to baseline
[9]
  EC50: 5.7 ± 4.1 nM
[10]
  EC50: 11.6 ± 8.1 nM
[11]
  EC50: 10.6 ± 9.5 nM
[12]
  EC50: 6.2 ± 0.8 nM
[13]
  EC50: 53.4 ± 34.8 nM
[14]
  EC50: 2.3 ± 0.5 nM
[15]
  EC50: 11 ± 4 nM
[16]
  EC50: 2.5 ± 2.1 nM
[17]; BRD2/3/4 and BRDT, 24 bromodomains tested
  Kd: 0.49 to 1.6 nM
[17]; other bromodomains of the panel (n = 24) vs. BRD4-BD1
  selectivity vs. BRD4-BD1: ≥ 200 fold
[18]
  EC50: 10.7 ± 3.2 nM
[19]
  EC50: 12.8 ± 3.4 nM
[20]
  EC50: 13.4 ± 1.2 nM
